Screening data from PubChem BioAssay.
CHO parental Ca – ATP-evoked calcium signal inhibitors, parental CHO, primary screen, counter-screen for OX1R antagonist project, cell-based, fluorescence, Fluo-8 calcium dye | parental CHO-K1, ATP-induced calcium, Fluo-8 fluorescence | inhibition, % at 5.6 µM | 0.63% of 330,000 active | AID 463079, 2010;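 active means inhibition above that plate's mean sample inhibition plus 3 SD, cut at about 26% in these data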;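 further: 0% = ATP-challenged DMSO wells and 100% = DMSO wells without ATP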
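Assay system: parental CHO cells; Read-out basis: percent inhibition of ATP-evoked calcium rise, normalized to controls; Benchmarks: ATP and no-ATP DMSO wells; Compound dosing: single nominal dose of 5.6 µM per compound; Signal: Fluo-8 calcium dye fluorescence; Also added: ATP as calcium-mobilizing challenge; Repeats: singlicate.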
OX1R antag-1 – OX1R (HCRTR1) antagonists, primary screen, fluorescence, CHO/OX1R cells, Fluo-8 calcium, orexin A | Orexin/Hypocretin receptor type 1 (Homo sapiens), O43613 | Fluo-8 calcium fluorescence | inhibition, % at 5 µM | 0.43% of 330,000 active;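 active means inhibition above its plate's threshold, mean inhibition of all tested compounds on the plate plus 3 SD, cut at about 37% in these data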;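 further: 0% = orexin A challenge wells and 100% = SB-334867-A antagonist wells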
OX1R antag-2 – antagonists of human orexin 1 receptor (OX1R); Orexin/Hypocretin receptor type 1 (Homo sapiens), O43613; OX1R-expressing cells, FRET antagonist read-out; inhibition, % at 6.6 µM; 1.8% of 330,000 active; in the data active means inhibition mostly above about 38%, no sharp cut-off; inactive means mostly below about 40%;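 further: 0% = agonist challenge alone and 100% = reference antagonist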
TAAR1 agonist – human TAAR1 agonists, primary screen, Fluo-8 calcium fluorescence, CHO RD-HGA16 cells. Trace amine-associated receptor 1 (Homo sapiens), Q96RJ0. vehicle wells 0%, saturating PEA agonist 100%. activation, % at 3 µM. 0.99% of 360,000 active;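 active means activation above the mean activation of all test compounds in the run plus 3 SD, cut at about 38% in these data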
Target sequence (Q96RJ0 whole entry, looked up): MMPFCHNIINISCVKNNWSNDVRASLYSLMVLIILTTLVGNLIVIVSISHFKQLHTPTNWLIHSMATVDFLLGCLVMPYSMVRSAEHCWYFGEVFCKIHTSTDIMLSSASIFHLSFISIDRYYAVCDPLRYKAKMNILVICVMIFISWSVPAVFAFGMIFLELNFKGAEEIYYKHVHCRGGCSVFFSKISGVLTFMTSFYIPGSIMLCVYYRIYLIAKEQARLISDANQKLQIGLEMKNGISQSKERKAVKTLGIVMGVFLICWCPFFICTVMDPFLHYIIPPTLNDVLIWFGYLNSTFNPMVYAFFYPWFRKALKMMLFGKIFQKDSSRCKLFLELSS
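Test system: RD-HGA16 (CHO) cells co-expressing Gα16 and hTAAR1 / Benchmarks: DMSO vehicle as 0%, PEA at EC100 as 100% / Repeats: no replicates (n 1) / Measure: % activation from peak over basal fluorescence ratio, DMSO-to-PEA scaled / Timing: 17-24 h plating, Fluo-8 75 min 37 °C, 30 min RT / Technique: kinetic Fluo-8 calcium fluorescence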
TAAR1 antagonist – human TAAR1 antagonists, primary screen, Fluo-8 calcium fluorescence, CHO RD-HGA16 cells | 1.5% of 360,000 active | inhibition, % at 3 µM | antagonist | Trace amine-associated receptor 1 (Homo sapiens), Q96RJ0;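 active means inhibition above a per-plate cutoff, the mean inhibition of test compounds on that plate plus 3 SD, cut at about 49% in these data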;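 further: 0% = DMSO plus EC80 beta-PEA response and 100% = DMSO alone without agonist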
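System: RD-HGA16 CHO cells with stable hTAAR1 and Gα16 | Probe or stimulus: EC80 β-phenethylamine stimulus | Dosing: 3 µM, single point | Times: Dye loading 75 min at 37 °C, then 30 min room temperature | Measured by: Fluo-8 calcium-sensitive fluorescence | Read-out basis: % inhibition of agonist calcium response | Replicates: n of 1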
GalR3 antag – GalR3 antagonists in HEK293 cells, primary screen, cell-based, fluorescence readout | Galanin receptor type 3 (Homo sapiens), O60755 | HEK293 GalR3-CNG cAMP membrane potential fluorescence; galR3 body fused to GalR1 C-terminus | inhibition, % at 3 µM | 0.44% of 360,000 active | AID 651719, 2012;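 active means inhibition above the screen-wide average plus 3 SD, cut at about 13% in these data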;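 further: forskolin and galanin both at EC90 stimulate the cells; cAMP rise reported by CNG channel membrane potential dye signal; 0% = forskolin plus galanin with DMSO and 100% = forskolin alone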
Target sequence (O60755 1-299 limits assumed): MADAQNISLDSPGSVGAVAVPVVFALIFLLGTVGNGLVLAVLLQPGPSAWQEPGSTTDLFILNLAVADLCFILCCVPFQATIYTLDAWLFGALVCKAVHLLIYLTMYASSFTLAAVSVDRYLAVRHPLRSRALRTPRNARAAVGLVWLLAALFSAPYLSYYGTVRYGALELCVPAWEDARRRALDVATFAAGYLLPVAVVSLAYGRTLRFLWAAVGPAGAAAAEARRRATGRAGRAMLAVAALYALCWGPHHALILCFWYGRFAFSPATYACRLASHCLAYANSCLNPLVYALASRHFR
TAAR1 nonsel count – nonselective antagonists in TAAR1 counter-screen cells, counter-screen for hTAAR1 antagonist project, cell-based, fluorescence, calcium. counterscreen cell line, antagonist mode. 77% of 2,400 active. shares compounds with TAAR1 antagonist. AID 651780, 2012. inhibition, % at 3 µM; in the data active means inhibition above about 22%;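 further: CHO-Ga16 host cells stimulated with ATP at an EC80 level; 0% = agonist EC80 plus vehicle and 100% = vehicle without agonist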
TAAR1 ant conf – human TAAR1 antagonists, retest of hits, confirmation, cell-based, fluorescence | shares compounds with TAAR1 antagonist | TAAR1-expressing cells, fluorescence antagonist read-out | inhibition, % at 3 µM | 40% of 2,400 active | AID 651785, 2012; in the data active means inhibition above about 49%;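 further: CHO-Ga16 host cells challenged with agonist PEA near its EC80; 0% = agonist at EC80 plus vehicle and 100% = vehicle with no agonist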
Ga16 ag counter – calcium activation in Ga16-expressing cells, counter-screen for TAAR1 antagonist project, cell-based, fluorescence | 18% of 2,400 active | activation, % at 3 µM | shares compounds with TAAR1 antagonist | agonist counterscreen; in the data active means activation above about 12%;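 further: 0% = vehicle wells and 100% = saturating stimulus response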
TAAR1 ag count – TAAR1 activation by candidate antagonists – cell-based, fluorescence, counter-screen for TAAR1 antagonist project. shares compounds with TAAR1 antagonist. AID 651955, 2012. 2% of 2,400 active. activation, % at 3 µM. hTAAR1 cell line, agonist mode; in the data active means activation above about 37%;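 further: CHO cells stably expressing TAAR1 with calcium dye readout; 0% = DMSO vehicle and 100% = full agonist response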
Active calls of the source: *; / = no result given. Hits are enriched below; roughly 4.2% of the tested compounds scored in any of these assays.

SMILES | CHO parental Ca | OX1R antag-1 | OX1R antag-2 | TAAR1 agonist | TAAR1 antagonist | GalR3 antag | TAAR1 nonsel count | TAAR1 ant conf | Ga16 ag counter | TAAR1 ag count
Cc1ccccc1CNC(=O)c1csc([C@@H]2O[C@H](CO)[C@@H](O)[C@H]2O)n1 | / | / | / | 2 | -21 | -4 | / | / | / | /
Cc1cccc(N2CCN(S(=O)(=O)c3ccc4[nH]c(=O)ccc4c3)CC2)c1C | -1 | -15 | 5 | 11 | 61* | / | 35* | 38 | 11 | 10
O=C(COC(=O)c1c2c(nc3ccccc13)CCCC2)c1cccs1 | -21 | -26 | 53 | 6 | 53* | 1 | 26* | 36 | 2 | 1
COc1ccc(NC(=O)c2oc3ccc(S(=O)(=O)N4CCC5(CC4)OCCO5)cc3c2C)cc1 | -5 | 16 | 9 | 22 | 56* | -4 | 40* | 56* | 14* | 15
CC[C@@]12C(=O)N(c3cccc(Br)c3)C(=O)N1[C@H](c1ccc(OC)cc1)[C@@H]1C(=O)N(C(C)(C)C)C(=O)[C@@H]12 | -25 | -36 | 16 | 1 | 22 | 2 | / | / | / | /
Cn1c(=O)n(C)c2cc([N+](=O)[O-])c(N3CCN(S(=O)(=O)c4ccccc4)CC3)cc21 | -12 | -13 | 40 | 22 | 62* | -8 | 26* | 54* | 15* | 23
CCc1nnc(NC(=O)C2CCCN2S(=O)(=O)c2ccc(C)cc2)s1 (configuration not stated) | -42 | -36 | 44 | 4 | 8 | -5 | / | / | / | /
CSc1ncc(Cl)c(C(=O)Nc2ccccc2Br)n1 | -3 | -21 | 19 | 0 | -22 | 4 | / | / | / | /
COCc1cc(C)nc(OCC(=O)N/N=C/c2ccc(C)cc2)c1C#N | 0 | -19 | 9 | 2 | -10 | -3 | / | / | / | /
C[C@H](NC(=O)c1nc[nH]c1C(=O)N[C@@H](C)C(=O)OCc1ccccc1)C(=O)OCc1ccccc1 | -25 | -28 | 26 | 6 | 58* | -3 | 20 | 36 | 2 | 0
C(=N/Nc1nc(-c2ccccc2)cc(-c2ccccc2)n1)/c1cccnc1 | -18 | -26 | 47 | 11 | 65* | -5 | 31* | 53* | 4 | 3
COc1ccc(CCNC(=O)c2ccccc2NC(=O)C2=C(C)OCCS2)cc1OC | -22 | -12 | 41 | 15 | 70* | 0 | 30* | 51* | 10 | 15
CC1CCN(Cc2cc(=O)oc3ccc(C(C)C)cc23)CC1 | -15 | -30 | 13 | 2 | 14 | -11 | / | / | / | /
CCSc1nnc(-c2cccc(S(=O)(=O)N(CC)CC)c2)n1Cc1ccccc1 | -10 | -17 | 9 | 11 | 60* | -6 | 31* | 52* | 8 | 6
CCn1cc(C(=O)NCC2CCCO2)c(=O)c2cc(S(=O)(=O)N(C)C3CCCCC3)ccc21 (configuration not stated) | -5 | -16 | 14 | 10 | 52* | -1 | 20 | 38 | 6 | 5
O=C(c1ccccc1)N1CCN(c2ncnc3c2cnn3-c2ccccc2)CC1 | -5 | -32 | 15 | 11 | 20 | -6 | / | / | / | /
O=C(CCC(=O)Nc1cccc([N+](=O)[O-])c1)NCc1ccccc1 | 1 | -4 | 11 | 0 | -9 | -8 | / | / | / | /
O=C(CC(=O)NCCc1ccccc1)NCCc1ccccc1 | -15 | -12 | 18 | 34 | 4 | -5 | / | / | / | /
CSCC[C@@H](C(=O)NCCCCCCCCCCC(=O)N1CCN(C(=O)OC(C)(C)C)CC1)n1cc(CCO)nn1 | -6 | -42 | 14 | 20 | 50* | 0 | 28* | 42 | 9 | 10
COc1ccccc1NC(=O)Nc1nc(CC(=O)N2CCN(c3ccccc3F)CC2)cs1 | -4 | -21 | 9 | 15 | 65* | -6 | 29* | 48 | 10 | 11
O=C(Nc1cccc(S(=O)(=O)NC2=NCCCCC2)c1)c1cc(-c2ccccc2)nc2ccccc12 | -22 | -25 | 0 | 19 | 63* | -6 | 28* | 50* | 10 | 6
O=C(Nc1c[nH]c(=O)[nH]c1=O)c1ccc2c(c1)C(=O)N(c1cccc([N+](=O)[O-])c1)C2=O | / | / | / | 2 | -19 | -5 | / | / | / | /
Nc1cc(Cl)ccc1C(=O)OCC(=O)N1CCCCCC1 | -5 | 3 | 0 | 2 | 103* | -8 | 11 | 5 | 4 | 7
Cc1ccc(CSc2nnc(SCC(=O)N/N=C/c3c[nH]c4ccccc34)s2)cc1 | / | / | / | 9 | 79* | -4 | 28* | 43 | 3 | 3
O=C(NCC1OCCCN1S(=O)(=O)c1cc(F)ccc1F)C(=O)NC1CCCCC1 (configuration not stated) | -14 | -5 | 35 | 4 | 5 | -7 | / | / | / | /
SMILES | CHO parental Ca | OX1R antag-1 | OX1R antag-2 | TAAR1 agonist | TAAR1 antagonist | GalR3 antag | TAAR1 nonsel count | TAAR1 ant conf | Ga16 ag counter | TAAR1 ag count
O=C(c1ccco1)N(CCCN1CCOCC1)c1nc(-c2ccc(F)cc2)cs1 | -20 | -10 | 20 | 8 | 57* | -3 | 20 | 39 | 5 | 6
CCc1cccc(CC)c1NC(=O)c1cc(CN2C(=O)c3ccccc3C2=O)ccc1OC | 5 | -31 | 18 | 4 | 41 | -5 | / | / | / | /
COc1ccccc1N1CCN(Cc2ccc(-c3ccccc3[N+](=O)[O-])o2)CC1 | -35 | -29 | 21 | 12 | 88* | -3 | 28* | 55* | 8 | 4
Cc1ccc2cc(CN(C(=O)c3ccco3)c3ccccc3C)c(=O)[nH]c2c1 | -12 | -18 | 27 | -2 | -9 | -2 | / | / | / | /
CN1CCN(c2ncc(CN3C(=O)c4ccccc4C3=O)s2)CC1 | -9 | -1 | 30 | 1 | -28 | -5 | / | / | / | /
O=C(NCc1ccccc1)C(c1ccccc1)N(Cc1ccc2c(c1)OCO2)C(=O)Cc1cccs1 (configuration not stated) | -19 | 6 | 48 | 10 | 80* | 0 | 40* | 59* | 12* | 8
CCOC(=O)C1=CCN(S(=O)(=O)c2cccc(Cl)c2)C1c1ccc(Cl)cc1 (configuration not stated) | / | / | / | 1 | 20 | -6 | / | / | / | /
